Shown are actives, neighbours in structure and some others; about 2.4% of the full set was active somewhere.
SUMO1 PPI mod – SUMO1-SIM interaction modulation | P63165 | inhibition, % at 20 µM | SUMO1 binding to a labelled peptide, TR-FRET, 1 h | AID 602429 | 360,000 compounds, 0.33% hits; in the data active = inhibition above about 37%
Scp1 inh – Scp-1 (human) phosphatase inhibition | Q9GZU7 | inhibition, % at 20 µM | 340,000 compounds, 0.88% hits | Recombinant Scp1, phosphopeptide, malachite green phosphate absorbance;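 active = inhibition above about 50% at 20 µM, limit read from the data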;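 note: plate controls were DMSO wells with enzyme for no effect and wells lacking enzyme for full effect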
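Test system: SCP-1 catalytic domain; Buffer or medium: Acidic Tris acetate buffer with magnesium and detergent; Also added: Phosphorylated 17-residue peptide substrate; Compound: single 20 µM dose, 1% DMSO; Schedule: enzyme reaction 45 min at room temperature, colour 5 min, stabilisation 30 min; Signal: Phosphate-binding colour reagent, absorbance read at 630 nm.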
NadD inh – NadD (S. aureus) enzyme inhibition. purified NadD enzyme, colorimetric absorbance read-out. inhibition, % at 20 µM. 360,000 compounds, 0.78% hits. AID 602399; in the data active = inhibition above about 26%
DNMT1 inh – blocks human DNA methyltransferase DNMT1 | 360,000 compounds, 0.83% hits | DNMT1 molecular beacon, Hinp1I cleavage, fluorescence | inhibition (reported as % activation of signal), % at 10 µM; in the data active = inhibition above about 50%
LMPTP block – blocks human LMPTP phosphatase. P24666. recombinant LMPTP-A, OMFP fluorogenic substrate, fluorescence intensity. inhibition, % at 20 µM. 360,000 compounds, 0.22% hits. AID 651560;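 active = compounds that cut the enzyme signal by at least half of the control window in the single-dose screen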;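 note: plate controls were DMSO wells with enzyme plus substrate for no effect and substrate without enzyme for full effect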
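Assay system: LMPTP-A, protein tyrosine phosphatase of low molecular weight / Medium: pH 6.0 Bis-Tris buffer with DTT and Triton X-100 / Schedule: 50 min enzyme reaction at room temperature, protected from light / Measured by: endpoint fluorescence intensity from OMFP dephosphorylation / Read-out basis: % inhibition relative to no-enzyme and uninhibited control wells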
STEP inh – STEP (human) phosphatase inhibition; 360,000 compounds, 0.25% hits; recombinant STEP, OMFP fluorogenic substrate, fluorescence; AID 588621; P54829; inhibition, % at 20 µM;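 active = inhibition at 20 µM, scaled per plate between control wells, above about 37%, limit read from the data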;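 note: 0% = DMSO with enzyme and substrate and 100% = substrate only without enzyme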
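Material: STEP (striatal-enriched tyrosine phosphatase) enzyme, cell-free; Compound dosing: 20 µM single dose in 1% DMSO; Technique: fluorescence read at 480 nm ex / 540 nm em; Times: reaction 20 min, ambient temperature; Medium: 50 mM Bis-Tris pH 6.0 with 2.5 mM DTT and 0.005% Tween 20; Also added: OMFP at 25 µM.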
Scp-1 conf – Scp-1 (human) inhibition, single-dose confirmed | shares compounds with Scp1 inh | recombinant SCP-1 catalytic domain, phosphate release, malachite green absorbance | inhibition, % at 20 µM | 2,500 compounds, 61% hits | AID 540281;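 note: plate controls were DMSO with enzyme for no effect and buffer wells lacking enzyme for full effect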
Scp-1 MG ctr – colorimetric interference in Scp-1 counter-screen; shares compounds with Scp1 inh; Colorimetric interference counterscreen, malachite green absorbance 630 nm; apparent inhibition (interference), % at 20 µM; 2,500 tested, under 10 active;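 note: compounds added after enzyme reaction finished so only phosphate colour detection is probed; plate controls were DMSO wells with completed Scp-1 reaction for no effect and substrate wells lacking enzyme for full effect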
Scp1 DSF – Scp-1 (human) binding by thermal shift; 1,500 compounds, 25% hits; shares compounds with Scp1 inh; Recombinant SCP1, Sypro Orange thermal shift Tm; thermal shift relative to vanadate control, % at 40 µM;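 active = substances whose mean melting-temperature shift, as a percentage of the reference inhibitor's shift, reaches about 5.3%, limit read from the data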;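 note: 0% = Tm of DMSO wells and 100% = Tm with sodium orthovanadate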
Beacon interf DR – beacon fluorescence artifact, dose response counter-screen | shares compounds with DNMT1 inh | molecular beacon fluorescence, spectral interference counter-screen | IC50, µM | 200 tested, under 10 active | AID 602382; call rule not given here
DNMT1 confirm – DNMT1 inhibition confirmation, single concentration; inhibition, % at 10 µM; DNMT1 molecular beacon HinP1I cleavage, fluorescence; 2,300 compounds, 8% hits; shares compounds with DNMT1 inh; AID 602385;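 active = average inhibition of at least 30% in the single-concentration confirmation test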
Beacon interf – beacon fluorescence artifact counter-screen; shares compounds with DNMT1 inh; DNMT1 molecular beacon spectral interference counterscreen, fluorescence 485/520; activation (fluorescence interference), % at 10 µM; 2,300 compounds, 1% hits; AID 602387;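 active = activation of at least 30% at 10 µM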;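 note: DNMT1 catalytic domain with a HinP1I cleavage step and a FAM/dabcyl DNA beacon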
* marks the source's active call; other numbers are inactive results; nt = no result shown.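 Rule for the calls, unless noted: active = inhibition of at least 30% at 20 µM; inactive = the rest.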

SMILES	SUMO1 PPI mod	Scp1 inh	NadD inh	DNMT1 inh	LMPTP block	STEP inh	Scp-1 conf	Scp-1 MG ctr	Scp1 DSF	DNMT1 confirm	Beacon interf	others
CCOC(=O)C(C)N1C(=O)S/C(=C\c2ccc(-c3ccccc3C(=O)O)o2)C1=O (stereo unspecified)	46.5*	51.9*	-1.1	100.4*	5.9	26.3	53.5*	-12.0	10.6*	45.1*	-3.0	Beacon interf DR=>99
O=C1Nc2ccccc2SC(c2ccccc2)C1O (stereo unspecified)	5.3	74.3*	2.9	99.3*	19.7	-2.7	63.5*	-17.5	6.6*	14.2	-1.4
N#C/C(=C/c1ccc(OC(=O)c2ccc(Br)s2)cc1)c1nc2ccccc2[nH]1	8.1	95.8*	23.7	84.8*	32.3	27.3	80.2*	-4.0	-5.1	2.6	-5.8
NC(=O)c1ccc(NC(=O)COC(=O)/C=C/c2ccc(Br)o2)cc1	62.2*	74.1*	4.5	90.1*	43.0	23.9	68.5*	-4.6	-1.5	1.6	-0.2
CCN1/C(=C/c2sc(-c3ccccc3C)c[n+]2C)Sc2ccccc21	-12.7	12.2	13.4	-1.1	4.1	1.8	nt	nt	nt	nt	nt
CC1(CC(=O)N/N=C/c2cc([N+](=O)[O-])c(O)cc2O)OCCO1	-14.2	69.5*	-2.7	69.4*	69.3*	14.5	64.2*	-3.5	6.1*	2.4	-3.0
COc1ccc(/C=N/Nc2nc(=O)[nH]nc2C)cc1[N+](=O)[O-]	-23.1	3.1	-5.8	-0.2	-5.5	0.7	nt	nt	nt	nt	nt
Cc1ccc(S(=O)(=O)NNC(=O)C(O)(c2ccccc2C)c2ccccc2C)cc1	7.2	-10.3	-6.2	-1.4	-1.2	0.0	nt	nt	nt	nt	nt
CC(=O)Nc1ccc(NC(=O)CCc2nc3sc4c(c3c(=O)[nH]2)CCCC4)cc1	0.3	16.9	3.8	5.8	2.4	3.1	nt	nt	nt	nt	nt
C=CCn1c(COc2cccc(C)c2)nnc1SCn1nnc2ccccc2c1=O	-5.8	-1.3	0.0	0.4	-1.5	-1.1	nt	nt	nt	nt	nt
CC(=O)N1N=C(c2ccccc2)CC1c1ccccc1 (stereo unspecified)	-2.3	-7.0	-3.1	88.1*	0.8	5.4	nt	nt	nt	7.5	5.7
Cc1nnc(SCC(=O)NC(=O)NCc2ccco2)n1Cc1ccccc1	4.8	86.9*	10.5	65.6*	17.8	-1.0	63.2*	-12.0	-5.2	2.9	4.0
C=CCN1C(=O)/C(=C2/Sc3ccccc3N2CCCS(=O)(=O)O)SC1=S	13.2	86.5*	3.7	67.5*	5.6	10.7	63.9*	-19.7	13.2*	2.8	0.7
O=C(/C=C/c1ccccc1)Nc1scc(-c2ccccc2)c1C(=O)O	-10.3	-17.8	-0.9	1.9	-1.5	0.8	nt	nt	nt	nt	nt
C=CCNc1nc(C(=O)OCC(=O)c2cccc(Br)c2)cs1	2.4	56.8*	22.6	59.0*	8.9	4.2	59.6*	-18.4	10.7*	22.3	-1.9
O=C(Nc1ccc(-c2nc3ccccc3s2)c(O)c1)C1=COCCO1	1.6	98.1*	5.6	69.8*	52.8*	22.3	71.4*	-7.3	9.9*	4.9	4.8
Cn1c(=O)cc(SCC(=O)NCc2ccc(F)cc2)c2ccccc21	0.0	-5.6	0.2	1.9	-1.3	1.7	-18.8	-15.9	nt	nt	nt
Cc1cc2oc(=O)cc(-c3cc4ccccc4o3)c2cc1O	14.1	90.6*	15.5	81.1*	66.2*	34.7	79.2*	-9.8	3.7	0.7	0.6
Cc1ccc(Cl)cc1NC(=S)N(CCCN1CCN(C)CC1)Cc1cccs1	-2.4	-0.8	-4.8	4.3	-0.3	-1.1	nt	nt	nt	nt	nt
C=CCC[C@H](Cc1ccc(F)cc1)C(=O)OC[C@H](C)NC(=O)[C@@H](CC=C)CC(=O)N[C@H](CO)Cc1ccccc1	1.1	-3.0	-6.8	-0.6	0.2	-0.6	nt	nt	nt	nt	nt
O=C(/C=C/c1ccc(Cl)cc1)NC(=S)Nc1ccc(NC(=O)c2ccco2)cc1	4.0	0.3	22.7	58.2*	0.6	-5.4	nt	nt	nt	2.0	-2.6
Cc1ccccc1Nc1nnc(SCC(=O)NC(=O)NCc2ccco2)s1	6.4	84.0*	25.2	90.4*	25.1	0.9	61.3*	-17.2	4.9	2.4	1.2
CC(=O)N1CCOc2ccc(S(=O)(=O)N3CCC(C(=O)NCc4ccc(F)cc4)CC3)cc21	3.7	0.8	-4.7	-0.2	-0.5	-0.8	nt	nt	nt	nt	nt
O=C(NCCCC1CCCC1)C1CCC(=O)N(Cc2ccc(Cl)cc2)C1 (stereo unspecified)	11.2	-6.1	-3.5	-1.9	1.1	-0.1	nt	nt	nt	nt	nt
Cc1ccc(C(=O)O)cc1-c1ccc(/C=C2/NC(=O)N(c3ccccc3)C2=O)o1	25.2	63.0*	18.0	92.2*	4.3	4.8	67.9*	-12.3	12.6*	34.1*	-2.0	Beacon interf DR=>99
SMILES	SUMO1 PPI mod	Scp1 inh	NadD inh	DNMT1 inh	LMPTP block	STEP inh	Scp-1 conf	Scp-1 MG ctr	Scp1 DSF	DNMT1 confirm	Beacon interf	others
O=C(CSc1nnc(COc2ccccc2Cl)o1)NC(=O)NCc1ccco1	19.9	75.7*	3.8	71.9*	34.0	4.0	44.1*	-7.1	-8.2	1.3	3.9
COc1ccc(N2CC(C(=O)Nc3cc(C)ccn3)CC2=O)cc1 (stereo unspecified)	-2.3	-17.3	-7.6	1.6	-0.7	0.5	nt	nt	nt	nt	nt
C=C(C)C(=O)Nc1cccc(C2=NOC3(C2)C[C@@H](C(N)=O)N(C(=O)c2cc([N+](=O)[O-])cc([N+](=O)[O-])c2C)C3)c1 (stereo partly specified)	46.0*	69.7*	6.6	95.9*	0.9	0.8	64.2*	-6.0	4.2	16.7	3.3
C=C(C)C(=O)Nc1cccc(C2=NOC3(C2)C[C@@H](C(N)=O)N(C(=O)C(=C)C)C3)c1 (stereo partly specified)	63.3*	70.4*	-7.2	103.2*	-0.6	3.0	62.0*	-9.3	-10.6	59.6*	3.2	Beacon interf DR=>99
CCOC(=O)c1ccc(NC(=O)CSc2nc(C)cc(=O)[nH]2)cc1	6.5	70.7*	11.7	88.1*	16.6	2.4	57.9*	-19.4	10.5*	19.0	2.7
CCS(=O)(=O)c1ccc(N=Nc2ccc(O)c3ncccc23)c(OC)c1	-35.4	-13.2	17.5	-7.9	11.8	5.5	nt	nt	nt	nt	nt
